Tested on: U2OS
Test: Multiplex assay against U2OS
Type: toxicity, cell-based
Conditions: human
How it was run: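 Hoechst33342, BioTracker Green Microtubule Cytoskeleton Dye, MitoTracker Red and Annexin V Alexa Fluor 680 were added to live cells at seeding, and imaging on a CQ1 microscope at 37°C and 5% CO2 followed compound addition. Gating by CellPathfinder machine learning separated cells into Hoechst high-intensity objects or normal cells, then normal cells into healthy, pyknosed or fragmented nuclei, then pyknosed cells into mitotic or apoptotic. Per cents of healthy-nucleus cells are reported for the tubulin, mitochondrial-mass and membrane-permeability phenotypes.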

[1] = 12 h, 1 µM, compound concentration 1 uM, replicate 1
[2] = 12 h, 1 µM, compound concentration 1 uM, replicate 2
[3] = 12 h, 10 µM, compound concentration 10 uM, replicate 1
[4] = 12 h, 10 µM, compound concentration 10 uM, replicate 2
[5] = 24 h, 1 µM, compound concentration 1 uM, replicate 1
[6] = 24 h, 1 µM, compound concentration 1 uM, replicate 2
[7] = 24 h, 10 µM, compound concentration 10 uM, replicate 1
[8] = 24 h, 10 µM, compound concentration 10 uM, replicate 2
[9] = 48 h, 1 µM, compound concentration 1 uM, replicate 1
[10] = 48 h, 1 µM, compound concentration 1 uM, replicate 2
[11] = 48 h, 10 µM, compound concentration 10 uM, replicate 1
[12] = 48 h, 10 µM, compound concentration 10 uM, replicate 2

## C[C@H](NC(=O)CNC(=O)c1cccc(Cl)c1)c1ccccc1
[1]
  Population Apoptotic (%): 78%
  Population Fragmented Nuclei (%): 26%
  Population Healthy Nuclei (%): 61%
  Population Hoechst High Intensity Objects (%): 3%
  Population Membrane Permeable-Phenotype (%): 6%
  Population Mitochondria Different-Phenotype (%): 4%
  Population Mitotic Cells (%): 21%
  Population Normal (%): 96%
  Population Pyknosed Nuclei (%): 12%
  Population Tubulin-Different-Phenotype (%): 2%
  Total Cell Count: 242
[2]
  Population Apoptotic (%): 71%
  Population Fragmented Nuclei (%): 20%
  Population Healthy Nuclei (%): 68%
  Population Membrane Permeable-Phenotype (%): 8%
  Population Mitochondria Different-Phenotype (%): 2%
  Population Mitotic Cells (%): 28%
  Population Pyknosed Nuclei (%): 11%
  Total Cell Count: 124
[3]
  Population Apoptotic (%): 68%
  Population Fragmented Nuclei (%): 24%
  Population Healthy Nuclei (%): 63%
  Population Hoechst High Intensity Objects (%): 2%
  Population Membrane Permeable-Phenotype (%): 9%
  Population Mitochondria Different-Phenotype (%): 3%
  Population Mitotic Cells (%): 31%
  Population Normal (%): 97%
  Population Pyknosed Nuclei (%): 11%
  Population Tubulin-Different-Phenotype (%): 4%
  Total Cell Count: 198
[4]
  Population Apoptotic (%): 66%
  Population Fragmented Nuclei (%): 13%
  Population Healthy Nuclei (%): 82%
  Population Hoechst High Intensity Objects (%): 0%
  Population Membrane Permeable-Phenotype (%): 2%
  Population Mitotic Cells (%): 33%
  Population Normal (%): 100%
  Population Pyknosed Nuclei (%): 4%
  Population Tubulin-Different-Phenotype (%): 2%
  Total Cell Count: 150
[5]
  Population Apoptotic (%): 79%
  Population Fragmented Nuclei (%): 19%
  Population Healthy Nuclei (%): 71%
  Population Hoechst High Intensity Objects (%): 2%
  Population Membrane Permeable-Phenotype (%): 7%
  Population Mitochondria Different-Phenotype (%): 2%
  Population Mitotic Cells (%): 20%
  Population Normal (%): 97%
  Population Pyknosed Nuclei (%): 8%
  Population Tubulin-Different-Phenotype (%): 2%
  Total Cell Count: 275
[6]
  Population Apoptotic (%): 88%
  Population Healthy Nuclei (%): 69%
  Population Membrane Permeable-Phenotype (%): 4%
  Population Mitochondria Different-Phenotype (%): 4%
  Population Mitotic Cells (%): 11%
  Population Pyknosed Nuclei (%): 10%
  Population Tubulin-Different-Phenotype (%): 0%
  Total Cell Count: 168
[7]
  Population Apoptotic (%): 90%
  Population Fragmented Nuclei (%): 24%
  Population Healthy Nuclei (%): 61%
  Population Hoechst High Intensity Objects (%): 1%
  Population Membrane Permeable-Phenotype (%): 6%
  Population Mitochondria Different-Phenotype (%): 4%
  Population Mitotic Cells (%): 9%
  Population Normal (%): 98%
  Population Pyknosed Nuclei (%): 13%
  Population Tubulin-Different-Phenotype (%): 2%
  Total Cell Count: 239
[8]
  Population Apoptotic (%): 71%
  Population Fragmented Nuclei (%): 12%
  Population Healthy Nuclei (%): 83%
  Population Membrane Permeable-Phenotype (%): 4%
  Population Mitochondria Different-Phenotype (%): 2%
  Population Mitotic Cells (%): 28%
  Population Pyknosed Nuclei (%): 3%
  Population Tubulin-Different-Phenotype (%): 3%
  Total Cell Count: 189
[9]
  Population Apoptotic (%): 74%
  Population Fragmented Nuclei (%): 18%
  Population Healthy Nuclei (%): 71%
  Population Hoechst High Intensity Objects (%): 3%
  Population Membrane Permeable-Phenotype (%): 6%
  Population Mitochondria Different-Phenotype (%): 3%
  Population Mitotic Cells (%): 25%
  Population Normal (%): 96%
  Population Pyknosed Nuclei (%): 10%
  Population Tubulin-Different-Phenotype (%): 1%
  Total Cell Count: 401
[10]
  Population Apoptotic (%): 100%
  Population Fragmented Nuclei (%): 17%
  Population Healthy Nuclei (%): 70%
  Population Hoechst High Intensity Objects (%): 2%
  Population Membrane Permeable-Phenotype (%): 4%
  Population Mitotic Cells (%): 0%
  Population Normal (%): 97%
  Population Pyknosed Nuclei (%): 11%
  Population Tubulin-Different-Phenotype (%): 2%
  Total Cell Count: 205
[11]
  Population Apoptotic (%): 81%
  Population Fragmented Nuclei (%): 19%
  Population Healthy Nuclei (%): 73%
  Population Hoechst High Intensity Objects (%): 2%
  Population Membrane Permeable-Phenotype (%): 6%
  Population Mitochondria Different-Phenotype (%): 2%
  Population Mitotic Cells (%): 18%
  Population Normal (%): 97%
  Population Pyknosed Nuclei (%): 7%
  Population Tubulin-Different-Phenotype (%): 4%
  Total Cell Count: 311
[12]
  Population Apoptotic (%): 100%
  Population Fragmented Nuclei (%): 12%
  Population Healthy Nuclei (%): 80%
  Population Hoechst High Intensity Objects (%): 1%
  Population Membrane Permeable-Phenotype (%): 4%
  Population Mitochondria Different-Phenotype (%): 1%
  Population Mitotic Cells (%): 0%
  Population Normal (%): 98%
  Population Tubulin-Different-Phenotype (%): 1%
  Total Cell Count: 279

## Cc1c(Cc2ccc3ccccc3n2)c2cc(F)ccc2n1CC(=O)O [TIMAPIPRANT]
[1]
  Population Apoptotic (%): 84%
  Population Fragmented Nuclei (%): 21%
  Population Healthy Nuclei (%): 69%
  Population Hoechst High Intensity Objects (%): 2%
  Population Membrane Permeable-Phenotype (%): 3%
  Population Mitochondria Different-Phenotype (%): 1%
  Population Mitotic Cells (%): 16%
  Population Normal (%): 97%
  Population Pyknosed Nuclei (%): 8%
  Population Tubulin-Different-Phenotype (%): 1%
  Total Cell Count: 298
[2]
  Population Apoptotic (%): 83%
  Population Fragmented Nuclei (%): 22%
  Population Healthy Nuclei (%): 70%
  Population Hoechst High Intensity Objects (%): 1%
  Population Membrane Permeable-Phenotype (%): 4%
  Population Mitochondria Different-Phenotype (%): 4%
  Population Normal (%): 98%
  Population Pyknosed Nuclei (%): 6%
  Population Tubulin-Different-Phenotype (%): 3%
  Total Cell Count: 94
[3]
  Population Apoptotic (%): 75%
  Population Fragmented Nuclei (%): 30%
  Population Healthy Nuclei (%): 62%
  Population Hoechst High Intensity Objects (%): 2%
  Population Membrane Permeable-Phenotype (%): 4%
  Population Mitochondria Different-Phenotype (%): 1%
  Population Mitotic Cells (%): 25%
  Population Normal (%): 97%
  Population Pyknosed Nuclei (%): 6%
  Population Tubulin-Different-Phenotype (%): 2%
  Total Cell Count: 244
[4]
  Population Apoptotic (%): 68%
  Population Fragmented Nuclei (%): 12%
  Population Healthy Nuclei (%): 75%
  Population Hoechst High Intensity Objects (%): 0%
  Population Membrane Permeable-Phenotype (%): 6%
  Population Mitochondria Different-Phenotype (%): 3%
  Population Mitotic Cells (%): 31%
  Population Normal (%): 99%
  Population Pyknosed Nuclei (%): 12%
  Population Tubulin-Different-Phenotype (%): 3%
  Total Cell Count: 132
[5]
  Population Apoptotic (%): 96%
  Population Fragmented Nuclei (%): 18%
  Population Healthy Nuclei (%): 73%
  Population Hoechst High Intensity Objects (%): 1%
  Population Membrane Permeable-Phenotype (%): 6%
  Population Mitochondria Different-Phenotype (%): 3%
  Population Mitotic Cells (%): 3%
  Population Normal (%): 98%
  Population Pyknosed Nuclei (%): 7%
  Population Tubulin-Different-Phenotype (%): 4%
  Total Cell Count: 371
[6]
  Population Apoptotic (%): 100%
  Population Fragmented Nuclei (%): 19%
  Population Membrane Permeable-Phenotype (%): 7%
  Population Mitochondria Different-Phenotype (%): 2%
  Population Mitotic Cells (%): 0%
  Population Tubulin-Different-Phenotype (%): 3%
  Total Cell Count: 117
[7]
  Population Apoptotic (%): 94%
  Population Fragmented Nuclei (%): 26%
  Population Healthy Nuclei (%): 66%
  Population Hoechst High Intensity Objects (%): 1%
  Population Membrane Permeable-Phenotype (%): 6%
  Population Mitochondria Different-Phenotype (%): 2%
  Population Mitotic Cells (%): 5%
  Population Normal (%): 98%
  Population Pyknosed Nuclei (%): 6%
  Population Tubulin-Different-Phenotype (%): 3%
  Total Cell Count: 278
[8]
  Population Apoptotic (%): 72%
  Population Fragmented Nuclei (%): 18%
  Population Healthy Nuclei (%): 74%
  Population Hoechst High Intensity Objects (%): 0%
  Population Membrane Permeable-Phenotype (%): 8%
  Population Mitotic Cells (%): 27%
  Population Normal (%): 100%
  Population Pyknosed Nuclei (%): 7%
  Total Cell Count: 152
[9]
  Population Apoptotic (%): 88%
  Population Fragmented Nuclei (%): 16%
  Population Healthy Nuclei (%): 77%
  Population Hoechst High Intensity Objects (%): 1%
  Population Membrane Permeable-Phenotype (%): 4%
  Population Mitochondria Different-Phenotype (%): 3%
  Population Mitotic Cells (%): 11%
  Population Normal (%): 98%
  Population Pyknosed Nuclei (%): 6%
  Population Tubulin-Different-Phenotype (%): 3%
  Total Cell Count: 536
[10]
  Population Apoptotic (%): 90%
  Population Fragmented Nuclei (%): 22%
  Population Healthy Nuclei (%): 71%
  Population Hoechst High Intensity Objects (%): 2%
  Population Membrane Permeable-Phenotype (%): 12%
  Population Mitochondria Different-Phenotype (%): 5%
  Population Mitotic Cells (%): 10%
  Population Normal (%): 97%
  Population Tubulin-Different-Phenotype (%): 6%
  Total Cell Count: 168
[11]
  Population Apoptotic (%): 100%
  Population Fragmented Nuclei (%): 19%
  Population Healthy Nuclei (%): 74%
  Population Hoechst High Intensity Objects (%): 0%
  Population Membrane Permeable-Phenotype (%): 3%
  Population Mitochondria Different-Phenotype (%): 1%
  Population Mitotic Cells (%): 0%
  Population Normal (%): 99%
  Population Pyknosed Nuclei (%): 6%
  Population Tubulin-Different-Phenotype (%): 1%
  Total Cell Count: 392
[12]
  Population Apoptotic (%): 92%
  Population Fragmented Nuclei (%): 13%
  Population Healthy Nuclei (%): 80%
  Population Hoechst High Intensity Objects (%): 2%
  Population Membrane Permeable-Phenotype (%): 5%
  Population Mitochondria Different-Phenotype (%): 3%
  Population Mitotic Cells (%): 7%
  Population Normal (%): 97%
  Population Tubulin-Different-Phenotype (%): 3%
  Total Cell Count: 204

From ChEMBL document CHEMBL5058577, “EUbOPEN Chemogenomics Library 2 (Multiplex)” (2022)
